One block for each compound: values may come before it.
Experiments:
[1] = test system: Baboon; test: Effect on reduction of platelet deposition in iv dosed baboon after 60 mins; assay type: functional, organism-based; settings: Papio, 1 h
Summary of the method: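 Sigmoid Emax model fitted to dose (mg/kg) versus percent inhibition of platelet deposition relative to control at 60 min post IV bolus in the baboon A-V shunt model; ED50 is the dose producing 50% of maximum effect.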

[2] = molecular target: T1, Coagulation factor VII/tissue factor (Homo sapiens) (UniProt P08709+P13726); test: Anticoagulant potency in baboon as measured by prothrombin time at 0.03 mg/kg, iv 1 hr post dose; assay type: functional, organism-based; set-up: dose 0.03 mg/kg; settings: Papio, target entry is the homologue from another species
Summary of the method: (§1)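 Conscious non-anticoagulated baboons with chronic femoral arterio-venous shunt; single IV bolus, thrombogenic device inserted 5 min post dose. Device: 2 cm ePTFE graft (4 mm id) filled with relipidated tissue factor, flow 100 mL/min (shear 265/s), 60 min. Platelets: 111-In-labeled autologous, gamma camera every 5 min; fibrin: 125-I fibrinogen, graft counted after 30 days decay; PT monitored throughout; reduction vs saline control.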

[3] = molecular target: T1, Coagulation factor VII/tissue factor (Homo sapiens); test: Anticoagulant potency in baboon as measured by prothrombin time at 0.1 mg/kg, iv 1 hr post dose; assay type: functional, organism-based; set-up: dose 0.1 mg/kg; settings: Papio, target entry is the homologue from another species; summary of the method: as §1
[4] = molecular target: T1, Coagulation factor VII/tissue factor (Homo sapiens); test: Anticoagulant potency in baboon as measured by prothrombin time at 0.5 mg/kg, iv 1 hr post dose; assay type: functional, organism-based; set-up: dose 0.5 mg/kg; settings: Papio, target entry is the homologue from another species; summary of the method: as §1
[5] = molecular target: T1, Coagulation factor VII/tissue factor (Homo sapiens); test: Selectivity for fVIIa/TF complex over fXa; assay type: protein-complex assay
Summary of the method: (§2)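 Ki ratios; fXa and thrombin assays pH 7.4, fVIIa assay with 7 nM fVIIa, 11 nM relipidated tissue factor, 5 mM CaCl2 and substrate CH3SO2-D-CHA-But-Arg-pNA.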

[6] = molecular target: T1, Coagulation factor VII/tissue factor (Homo sapiens); test: Selectivity for fVIIa/TF complex over fIIa; assay type: protein-complex assay; summary of the method: as §2
[7] = molecular target: T2, CYP1A2 (Homo sapiens, UniProt P05177); test: Inhibition of CYP1A2 at 10 uM; assay type: ADME
T2 sequence (P05177 whole entry): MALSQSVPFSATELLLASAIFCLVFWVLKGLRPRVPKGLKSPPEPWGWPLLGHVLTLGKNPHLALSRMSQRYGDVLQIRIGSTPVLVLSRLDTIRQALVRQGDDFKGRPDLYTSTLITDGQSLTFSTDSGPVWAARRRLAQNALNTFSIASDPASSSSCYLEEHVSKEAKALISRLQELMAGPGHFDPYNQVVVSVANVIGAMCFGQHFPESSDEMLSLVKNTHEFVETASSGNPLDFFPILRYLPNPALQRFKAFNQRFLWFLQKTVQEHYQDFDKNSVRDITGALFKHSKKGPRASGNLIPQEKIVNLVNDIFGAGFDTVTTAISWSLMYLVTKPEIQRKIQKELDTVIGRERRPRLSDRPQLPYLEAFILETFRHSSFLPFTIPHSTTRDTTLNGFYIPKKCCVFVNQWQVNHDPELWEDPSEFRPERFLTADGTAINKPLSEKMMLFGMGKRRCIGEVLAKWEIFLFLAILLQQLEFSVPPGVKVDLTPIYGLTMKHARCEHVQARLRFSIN
Summary of the method: (§3)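 Five cytochrome P450 isozymes tested at 10 µM; percent inhibition.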

[8] = molecular target: CYP2C9 (Homo sapiens, UniProt P11712); test: Inhibition of CYP2C9 at 10 uM; assay type: ADME; summary of the method: as §3
CYP2C9, sequence (P11712 whole entry): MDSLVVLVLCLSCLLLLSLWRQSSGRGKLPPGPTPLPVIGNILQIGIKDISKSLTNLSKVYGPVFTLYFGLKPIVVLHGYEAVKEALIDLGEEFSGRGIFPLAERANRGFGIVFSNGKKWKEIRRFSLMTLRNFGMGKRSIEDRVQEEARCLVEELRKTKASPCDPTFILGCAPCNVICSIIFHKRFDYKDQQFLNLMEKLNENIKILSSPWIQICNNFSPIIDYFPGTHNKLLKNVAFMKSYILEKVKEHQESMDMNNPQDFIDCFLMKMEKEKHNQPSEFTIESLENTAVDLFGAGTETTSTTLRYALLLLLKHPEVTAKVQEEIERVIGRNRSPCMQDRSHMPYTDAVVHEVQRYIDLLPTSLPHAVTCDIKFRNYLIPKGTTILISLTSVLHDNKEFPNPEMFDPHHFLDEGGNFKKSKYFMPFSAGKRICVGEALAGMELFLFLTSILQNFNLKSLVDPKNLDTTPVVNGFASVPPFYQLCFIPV

[9] = molecular target: CYP2C19 (Homo sapiens, UniProt P33261); test: Inhibition of CYP2C19 at 10 uM; assay type: ADME; summary of the method: as §3
CYP2C19, sequence (P33261 whole entry): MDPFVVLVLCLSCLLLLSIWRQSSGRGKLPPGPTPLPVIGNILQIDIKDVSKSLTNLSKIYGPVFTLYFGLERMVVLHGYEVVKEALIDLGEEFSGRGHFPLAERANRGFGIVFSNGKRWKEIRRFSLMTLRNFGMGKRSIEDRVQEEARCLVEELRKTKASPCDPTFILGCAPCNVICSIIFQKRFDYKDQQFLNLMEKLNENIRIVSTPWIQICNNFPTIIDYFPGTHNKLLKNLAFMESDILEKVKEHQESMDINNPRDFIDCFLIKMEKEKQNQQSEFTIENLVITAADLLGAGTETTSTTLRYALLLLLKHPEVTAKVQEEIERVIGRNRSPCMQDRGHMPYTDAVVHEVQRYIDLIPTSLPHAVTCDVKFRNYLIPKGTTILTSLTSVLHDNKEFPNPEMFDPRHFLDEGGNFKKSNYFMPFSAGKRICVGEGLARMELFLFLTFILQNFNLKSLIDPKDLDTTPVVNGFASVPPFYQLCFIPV

[10] = molecular target: CYP2D6 (Homo sapiens, UniProt P10635); test: Inhibition of CYP2D6 at 10 uM; assay type: ADME; summary of the method: as §3
CYP2D6, sequence (P10635 whole entry): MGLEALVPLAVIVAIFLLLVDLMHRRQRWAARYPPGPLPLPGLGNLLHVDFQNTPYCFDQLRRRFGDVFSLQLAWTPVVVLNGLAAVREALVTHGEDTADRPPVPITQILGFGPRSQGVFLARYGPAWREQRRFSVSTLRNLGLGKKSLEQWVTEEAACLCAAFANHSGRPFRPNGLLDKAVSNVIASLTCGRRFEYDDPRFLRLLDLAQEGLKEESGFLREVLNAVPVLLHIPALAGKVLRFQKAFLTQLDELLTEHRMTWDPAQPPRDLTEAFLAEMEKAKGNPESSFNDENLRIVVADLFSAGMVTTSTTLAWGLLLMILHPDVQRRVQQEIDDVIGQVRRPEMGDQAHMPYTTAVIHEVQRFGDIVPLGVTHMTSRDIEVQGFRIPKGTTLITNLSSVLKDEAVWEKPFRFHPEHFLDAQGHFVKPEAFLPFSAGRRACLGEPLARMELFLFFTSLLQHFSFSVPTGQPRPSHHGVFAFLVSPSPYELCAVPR

[11] = molecular target: CYP3A4 (Homo sapiens, UniProt P08684); test: Inhibition of CYP3A4 at 10 uM; assay type: ADME; summary of the method: as §3
CYP3A4, sequence (P08684 whole entry): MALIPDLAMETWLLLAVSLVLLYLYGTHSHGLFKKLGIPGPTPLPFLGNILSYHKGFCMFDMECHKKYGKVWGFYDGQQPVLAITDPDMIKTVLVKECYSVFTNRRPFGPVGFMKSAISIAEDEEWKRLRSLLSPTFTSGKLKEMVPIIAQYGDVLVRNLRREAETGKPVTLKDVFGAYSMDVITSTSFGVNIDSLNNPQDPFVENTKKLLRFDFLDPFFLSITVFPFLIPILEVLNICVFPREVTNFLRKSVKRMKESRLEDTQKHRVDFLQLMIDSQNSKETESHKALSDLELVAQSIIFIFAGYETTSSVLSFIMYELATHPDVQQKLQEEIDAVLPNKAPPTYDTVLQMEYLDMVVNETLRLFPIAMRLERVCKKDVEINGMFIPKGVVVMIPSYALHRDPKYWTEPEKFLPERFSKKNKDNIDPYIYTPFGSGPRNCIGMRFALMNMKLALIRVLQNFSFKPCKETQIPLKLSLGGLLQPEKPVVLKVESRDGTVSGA

[12] = Plasma clearance in iv dosed C57BL/6 mice; assay type: ADME, organism-based; settings: C57BL/6, mouse
Summary of the method: (§4)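 Single IV dose to female C57BL/6 mice or male Sprague–Dawley rats, NZW rabbits, Beagle dogs, or baboons; plasma concentrations measured by LC/MS/MS.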

[13] = test system: Mus musculus; test: Volume of distribution in iv dosed C57BL/6 mice; assay type: ADME, organism-based; settings: in vivo; summary of the method: as §4
[14] = Mean residence time in iv dosed C57BL/6 mice; assay type: ADME, organism-based; settings: C57BL/6, mouse, in vivo; summary of the method: as §4
[15] = Plasma clearance in iv dosed Sprague-Dawley rat; assay type: ADME, organism-based; summary of the method: as §4
[16] = test system: Rattus norvegicus; test: Volume of distribution in iv dosed Sprague-Dawley rat; assay type: ADME, organism-based; settings: in vivo; summary of the method: as §4
[17] = Mean residence time in iv dosed Sprague-Dawley rat; assay type: ADME, organism-based; settings: in vivo; summary of the method: as §4
[18] = Plasma clearance in iv dosed New Zealand White rabbit; assay type: ADME, organism-based, Oryctolagus cuniculus; summary of the method: as §4
[19] = test system: Baboon; test: Inhibition of fibrin deposition in baboon at 0.03 mg/kg, iv 1 hr post dose relative to control; assay type: functional; settings: Papio, in Papio anubis; summary of the method: as §1
[20] = test system: Baboon; test: Inhibition of fibrin deposition in baboon at 0.1 mg/kg, iv 1 hr post dose relative to control; assay type: functional; settings: Papio, in Papio anubis; summary of the method: as §1
[21] = test system: Oryctolagus cuniculus; test: Volume of distribution in iv dosed New Zealand White rabbit; assay type: ADME, organism-based; settings: in vivo; summary of the method: as §4
[22] = Mean residence time in iv dosed New Zealand White rabbit; assay type: ADME, organism-based, Oryctolagus cuniculus; settings: in vivo; summary of the method: as §4
[23] = Plasma clearance in iv dosed Beagle dog; assay type: ADME, organism-based, Canis lupus familiaris; summary of the method: as §4
[24] = test system: Canis familiaris; test: Volume of distribution in iv dosed Beagle dog; assay type: ADME, organism-based, Canis lupus familiaris; settings: in vivo; summary of the method: as §4
[25] = Mean residence time in iv dosed Beagle dog; assay type: ADME, organism-based, Canis lupus familiaris; settings: in vivo; summary of the method: as §4
[26] = Plasma clearance in iv dosed baboon; assay type: ADME, organism-based, Papio; summary of the method: as §4
[27] = test system: Baboon; test: Volume of distribution in iv dosed baboon; assay type: ADME, organism-based, Papio; settings: in vivo; summary of the method: as §4
[28] = Mean residence time in iv dosed baboon; assay type: ADME, organism-based, Papio; settings: in vivo; summary of the method: as §4
[29] = test system: Baboon; test: Inhibition of platelet deposition in baboon at 0.03 mg/kg, iv 1 hr post dose relative to control; assay type: functional; settings: Papio, in Papio anubis; summary of the method: as §1
[30] = test system: Baboon; test: Inhibition of platelet deposition in baboon at 0.1 mg/kg, iv 1 hr post dose relative to control; assay type: functional; settings: Papio, in Papio anubis; summary of the method: as §1
[31] = test system: Baboon; test: Inhibition of platelet deposition in baboon at 0.5 mg/kg, iv 1 hr post dose relative to control; assay type: functional; settings: Papio, in Papio anubis; summary of the method: as §1
[32] = test system: Baboon; test: Inhibition of fibrin deposition in baboon at 0.5 mg/kg, iv 1 hr post dose relative to control; assay type: functional; settings: Papio, in Papio anubis; summary of the method: as §1
[33] = molecular target: T1, Coagulation factor VII/tissue factor (Homo sapiens); test: Ratio of prothrombin time in baboon over prothrombin time in human
[34] = molecular target: T1, Coagulation factor VII/tissue factor (Homo sapiens); test: Anticoagulant potency in human plasma as measured by activated partial thromboplastin time
[35] = molecular target: T3, Coagulation factor VII (Homo sapiens, UniProt P08709); test: Binding affinity to F7a/TF complex; assay type: protein-complex assay
T3 sequence (P08709 whole entry): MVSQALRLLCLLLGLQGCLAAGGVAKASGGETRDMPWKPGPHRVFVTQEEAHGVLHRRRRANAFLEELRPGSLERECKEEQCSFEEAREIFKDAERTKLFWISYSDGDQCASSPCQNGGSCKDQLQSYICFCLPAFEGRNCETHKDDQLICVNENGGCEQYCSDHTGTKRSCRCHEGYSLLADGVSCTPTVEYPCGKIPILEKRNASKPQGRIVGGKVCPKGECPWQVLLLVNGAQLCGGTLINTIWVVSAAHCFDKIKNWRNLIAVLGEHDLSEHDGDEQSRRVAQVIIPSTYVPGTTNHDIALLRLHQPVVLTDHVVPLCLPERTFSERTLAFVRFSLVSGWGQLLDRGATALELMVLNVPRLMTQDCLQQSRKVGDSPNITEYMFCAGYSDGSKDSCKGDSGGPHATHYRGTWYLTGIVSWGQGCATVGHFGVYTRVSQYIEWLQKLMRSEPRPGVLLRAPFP

[36] = molecular target: T1, Coagulation factor VII/tissue factor (Homo sapiens); test: Anticoagulant potency in human plasma as measured by prothrombin time; assay type: functional, cell-free
Summary of the method: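 Clotting assay in human plasma on a coagulation analyzer run per manufacturer's instructions; concentration doubling prothrombin time reported.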

EC50 [1]: 170 nM | PT [2]: 11.3 s | PT [3]: 11.3 s | PT [4]: 11.6 s | Ratio Ki [5]: 3600 | Ratio Ki [6]: > 100000 | inhibition at 10 µM [7]: < 40% | inhibition at 10 µM [8]: < 40% | inhibition at 10 µM [9]: < 40% | inhibition at 10 µM [10]: < 40% | inhibition at 10 µM [11]: < 40% | clearance [12]: 0.103 mL/min | Vdss [13]: 2.43 mL | MRT [14]: 23.5 min | clearance [15]: 0.81 mL/min | Vdss [16]: 55.2 mL | MRT [17]: 1.15 h | clearance [18]: 6.1 mL/min | Vdss [21]: 1080 mL | MRT [22]: 3.03 h | clearance [23]: 30.5 mL/min | Vdss [24]: 6750 mL | MRT [25]: 3.73 h | clearance [26]: 26.5 mL/min | Vdss [27]: 5854 mL | MRT [28]: 3.87 h | Ratio [33]: 1.05 | 2aPTT [34]: 0.8 µM
Compound: N=C(N)c1ccc2[nH]c(-c3cc(C(CC(=O)O)C(=O)O)cc(-c4cc(CNC(N)=O)ccc4O)c3O)nc2c1 (configuration not stated)
ED50 ([1]; in Papio anubis, iv): 0.06 mg/kg | Emax ([1]; in Papio anubis, iv): 99% | inhibition in vivo at 0.03 mg/kg [19]: 20% | inhibition in vivo at 0.1 mg/kg [20]: 64% | inhibition in vivo at 0.03 mg/kg [29]: 14% | inhibition in vivo at 0.1 mg/kg [30]: 61% | inhibition in vivo at 0.5 mg/kg [31]: 87% | inhibition in vivo at 0.5 mg/kg [32]: 86%

Ki [35]: 14 nM | Ratio Ki [5]: 1100 | Ratio Ki [6]: 10700 | 2PT [36]: 3.6 µM
Compound: N=C(N)c1ccc2[nH]c(-c3cc(C(CC(=O)O)C(=O)O)cc(-c4cc(C(N)=O)ccc4O)c3O)nc2c1 (configuration not stated)

Ki [35]: 12 nM
Compound: N=C(N)c1ccc2nc(-c3cc(C(CC(=O)O)C(=O)O)cc(-c4cc(CC(=O)O)ccc4O)c3O)[nH]c2c1 (configuration not stated)

Ki [35]: 43 nM | Ratio Ki [5]: 300 | Ratio Ki [6]: 3500 | 2PT [36]: 8.2 µM
Compound: N=C(N)c1ccc2[nH]c(-c3cc(C(CC(=O)O)C(=O)O)cc(-c4cc(C(=O)O)ccc4O)c3O)nc2c1 (configuration not stated)

Ratio Ki [5]: 125 | Ratio Ki [6]: 12500 | 2PT [36]: 6.2 µM
Compound: N=C(N)c1ccc2[nH]c(-c3cc(C(CC(=O)O)C(=O)O)cc(-c4cc(CC(=O)O)ccc4O)c3O)nc2c1 (configuration not stated)

Ratio Ki [5]: 280 | Ratio Ki [6]: 12500 | 2PT [36]: 6.4 µM
Compound: N=C(N)c1ccc2[nH]c(-c3cc(C(CC(=O)O)C(=O)O)cc(-c4cc(CC(N)=O)ccc4O)c3O)nc2c1 (configuration not stated)

Ratio Ki [5]: 1800 | Ratio Ki [6]: 55500 | 2PT [36]: 10.2 µM
Compound: N=C(N)c1ccc2[nH]c(-c3cc(C(CC(=O)O)C(=O)O)cc(-c4cc(F)ccc4O)c3O)nc2c1 (configuration not stated)

Ki [35]: 13 nM | Ratio Ki [5]: 350 | Ratio Ki [6]: 11500 | 2PT [36]: 5.4 µM
Compound: N=C(N)c1ccc2[nH]c(-c3cc(C(CC(=O)O)C(=O)O)cc(-c4cc(CCC(=O)O)ccc4O)c3O)nc2c1 (configuration not stated)

Ki [35]: 35 nM | Ratio Ki [5]: 510 | Ratio Ki [6]: 4200 | 2PT [36]: 2.9 µM
Compound: N=C(N)c1ccc2[nH]c(-c3cc(C(CC(=O)O)C(=O)O)cc(-c4cc(CN)ccc4O)c3O)nc2c1 (configuration not stated)

Ki [35]: 44 nM | Ratio Ki [5]: 270 | Ratio Ki [6]: 3400 | 2PT [36]: 4.9 µM
Compound: N=C(N)c1ccc2[nH]c(-c3cc(C(CC(=O)O)C(=O)O)cc(-c4cc(NC(N)=O)ccc4O)c3O)nc2c1 (configuration not stated)

Ki [35]: 12 nM
Compound: N=C(N)c1ccc2nc(-c3cc(C(CC(=O)O)C(=O)O)cc(-c4cc(CC(N)=O)ccc4O)c3O)[nH]c2c1 (configuration not stated)
